Laboratory results taken from BindingDB's records for doi:10.1016/j.bmcl.2017.04.043 (Vanderbilt University Medical Center, 2017).

Assays:
Cytochrome P450 1A2 = target: T1, Cytochrome P450 1A2 (Homo sapiens, UniProt P05177); experiment: ChEBML_1679936
T1 sequence (P05177 whole entry): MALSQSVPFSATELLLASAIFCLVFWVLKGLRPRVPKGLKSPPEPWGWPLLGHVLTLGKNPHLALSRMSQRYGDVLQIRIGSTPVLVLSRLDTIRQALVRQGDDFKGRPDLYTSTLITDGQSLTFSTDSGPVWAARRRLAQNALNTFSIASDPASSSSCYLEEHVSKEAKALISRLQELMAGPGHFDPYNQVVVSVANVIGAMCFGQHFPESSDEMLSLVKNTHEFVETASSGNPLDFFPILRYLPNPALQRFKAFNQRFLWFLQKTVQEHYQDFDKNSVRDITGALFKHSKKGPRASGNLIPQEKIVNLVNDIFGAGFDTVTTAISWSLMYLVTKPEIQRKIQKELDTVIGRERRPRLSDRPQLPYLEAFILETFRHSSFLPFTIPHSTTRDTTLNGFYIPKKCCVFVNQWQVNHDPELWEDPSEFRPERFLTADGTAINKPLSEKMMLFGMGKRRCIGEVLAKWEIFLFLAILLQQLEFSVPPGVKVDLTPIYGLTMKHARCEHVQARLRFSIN
From the text: Induction of CYP1A2 in cryopreserved human hepatocytes measured after 48 hrs

[1] = target: T2, Muscarinic acetylcholine receptor M4 (Homo sapiens, UniProt P08173); experiment: ChEBML_1679899
T2 sequence (P08173 whole entry): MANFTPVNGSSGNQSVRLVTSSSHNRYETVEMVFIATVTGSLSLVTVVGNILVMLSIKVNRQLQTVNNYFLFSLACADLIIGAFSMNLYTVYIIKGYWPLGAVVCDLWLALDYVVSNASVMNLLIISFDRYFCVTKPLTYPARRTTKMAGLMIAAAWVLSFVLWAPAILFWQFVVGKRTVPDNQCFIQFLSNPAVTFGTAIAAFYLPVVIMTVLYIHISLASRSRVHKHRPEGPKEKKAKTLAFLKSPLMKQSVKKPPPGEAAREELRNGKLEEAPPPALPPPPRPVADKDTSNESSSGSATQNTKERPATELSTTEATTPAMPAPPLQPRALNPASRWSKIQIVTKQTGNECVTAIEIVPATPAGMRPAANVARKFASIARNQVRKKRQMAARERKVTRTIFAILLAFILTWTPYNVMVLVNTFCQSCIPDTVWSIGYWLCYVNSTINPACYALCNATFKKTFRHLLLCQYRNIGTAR
From the text: (§1) Positive allosteric modulation of human M4 receptor expressed in CHO cells coexpressing Gqi5 assessed as increase in acetylcholine-induced calcium mobilization

[2] = target: T2, Muscarinic acetylcholine receptor M4; experiment: as §1
How it was run: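 Calcium mobilization in CHO cells expressing hM4 with Gqi5. Compound added in presence of a fixed EC20 concentration of acetylcholine. Values are means of three independent experiments, each run in triplicate.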

Row | SMILES | EC50 [1] | EC50 [2] | other results
1 | Cc1nnc2sc(C(=O)NCc3ccc(-c4cccnc4F)cc3)c(N)c2c1C |  |  | EC50 (Cytochrome P450 1A2): > 50000 nM
2 | Cc1cc(-c2ccc(CNC(=O)c3sc4nnc(C)c(C)c4c3N)cc2)cnc1F | 776 nM |  | 
3 | Cc1nnc2sc(C(=O)NCc3ccc(-c4ccnc(F)c4)cc3)c(N)c2c1C |  | 49 nM | 
4 | Cc1nnc2sc(C(=O)NCc3ccc(-c4cnccn4)cc3)c(N)c2c1C |  | 100 nM | 

Now from value to molecule, other results behind:

Row | EC50 [1] | EC50 [2] | SMILES | other results
5 |  | 26.9 nM | Cc1nnc2sc(C(=O)NCc3ccc(-c4ccncc4)cc3)c(N)c2c1C | 
6 | 63.1 nM |  | Cc1nnc2sc(C(=O)NCc3ccc(-c4cccnc4)cc3)c(N)c2c1C | 
